The source made the active and inactive calls. No cut-off for these calls is given here.
Experiments:
Trypanosoma cruzi [1] = assay: Antitrypanosomal activity against Trypanosoma cruzi Tulahuen amastigotes infected in […] 3T3 cells after 7 days by alamar blue assay; format: functional, organism-based; settings: NIH3T3, 168 h
How it was run: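 T. cruzi amastigotes grown inside mammalian host 3T3 cells were exposed to compounds to measure parasite killing.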

[2] = Inhibition of rat recombinant PFT expressed in insect Sf9 cells by scintillation proximity assay
Cytochrome P450 3A4 = Cytochrome P450 3A4 (Homo sapiens, UniProt P08684); assay: Inhibition of human recombinant CYP3A4; format: ADME
Chain of Cytochrome P450 3A4 (P08684 whole entry): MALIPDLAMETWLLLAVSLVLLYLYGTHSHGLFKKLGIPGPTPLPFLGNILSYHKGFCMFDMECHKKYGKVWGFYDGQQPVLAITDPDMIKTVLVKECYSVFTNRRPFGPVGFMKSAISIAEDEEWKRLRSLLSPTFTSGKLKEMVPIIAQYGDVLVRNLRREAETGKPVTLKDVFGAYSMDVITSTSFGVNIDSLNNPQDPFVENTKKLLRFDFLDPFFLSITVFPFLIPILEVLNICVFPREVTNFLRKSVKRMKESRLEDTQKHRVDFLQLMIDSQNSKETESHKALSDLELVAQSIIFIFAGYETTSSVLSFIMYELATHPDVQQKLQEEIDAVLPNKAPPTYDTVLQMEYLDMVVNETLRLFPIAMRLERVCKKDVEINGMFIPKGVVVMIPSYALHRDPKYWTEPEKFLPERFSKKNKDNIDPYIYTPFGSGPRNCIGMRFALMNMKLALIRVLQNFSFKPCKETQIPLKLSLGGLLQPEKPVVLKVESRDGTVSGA

[3] = target: Sterol 14-alpha demethylase (Trypanosoma cruzi (strain CL Brener)) (UniProt Q7Z1V1); assay: Binding affinity to Trypanosoma cruzi recombinant lanosterol 14-alpha-demethylase by optical spectroscopy
Chain of Sterol 14-alpha demethylase (Trypanosoma cruzi (strain CL Brener)) (Q7Z1V1 whole entry, looked up): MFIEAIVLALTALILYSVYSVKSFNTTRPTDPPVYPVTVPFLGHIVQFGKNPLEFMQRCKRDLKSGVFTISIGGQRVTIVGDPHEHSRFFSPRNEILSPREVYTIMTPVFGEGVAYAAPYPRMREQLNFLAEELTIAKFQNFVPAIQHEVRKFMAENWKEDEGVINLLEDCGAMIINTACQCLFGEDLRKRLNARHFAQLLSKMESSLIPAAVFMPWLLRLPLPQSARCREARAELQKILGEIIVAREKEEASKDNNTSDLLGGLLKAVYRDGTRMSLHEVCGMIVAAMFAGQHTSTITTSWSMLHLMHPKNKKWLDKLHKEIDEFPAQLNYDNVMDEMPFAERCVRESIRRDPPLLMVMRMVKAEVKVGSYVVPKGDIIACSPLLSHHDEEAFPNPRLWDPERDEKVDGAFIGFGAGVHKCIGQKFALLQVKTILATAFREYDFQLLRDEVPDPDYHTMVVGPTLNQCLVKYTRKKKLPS
How it was run: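 Recombinant T. cruzi lanosterol 14α-demethylase at 1.4 μM was titrated with 0.2–2 μM compound. Binding was followed by difference optical spectroscopy of the visible heme Soret band.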

Trypanosoma cruzi [4] = assay: Ratio of EC50 for tipifarnib to drug for antitrypanosomal activity against Trypanosoma cruzi Tulahuen amastigotes infected in […] 3T3 cells after 7 days by alamar blue assay; format: functional, NIH3T3

| Structure (SMILES) | EC50 (Trypanosoma cruzi [1]) [nM] | IC50 (Cytochrome P450 3A4) [nM] | Activity [3] | IC50 [2] [nM] | Ratio EC50 (Trypanosoma cruzi [4]) |
| --- | --- | --- | --- | --- | --- |
| COC(c1ccc2ccccc2c1)(c1ccc2c(c1)c(-c1cccc(Cl)c1)cc(=O)n2C)c1cncn1C (centres undefined) | 2.2 |  |  | 2300 |  |
| COC(c1ccc(Cl)cc1)(c1ccc2c(c1)c(-c1ccccc1)cc(=O)n2C)c1cncn1C (centres undefined) | 0.8 | 2350 |  | 330 |  |
| COC(c1ccc(Cl)cc1)(c1ccc2c(c1)c(-c1cccc(F)c1)cc(=O)n2C)c1cncn1C (centres undefined) | 1.1 |  |  | 343 |  |
| COC(c1ccc(Cl)cc1)(c1ccc2c(c1)c(-c1ccc(C)cc1)cc(=O)n2C)c1cncn1C (centres undefined) | 2 |  |  | 410 |  |
| COC(c1ccc(Cl)cc1)(c1ccc2c(c1)c(-c1ccccc1C(F)(F)F)cc(=O)n2C)c1cncn1C (centres undefined) | 0.8 |  |  | > 5000 |  |
| Cn1cncc1[C@@](N)(c1ccc(Cl)cc1)c1ccc2c(c1)c(-c1cccc(Cl)c1)cc(=O)n2C [TIPIFARNIB] |  |  |  | 0.7 |  |
| CNC(c1ccc(Cl)cc1)(c1ccc2c(c1)c(-c1cccc(Cl)c1C)cc(=O)n2C)c1cncn1C (centres undefined) | 5 |  |  | 957 |  |
| COC(c1ccc(Cl)cc1)(c1ccc2c(c1)c(-c1cccc(Cl)c1)cc(=O)n2C)c1cncn1C (centres undefined) | 3.1 |  |  | 65 |  |
| COC(c1ccc(Cl)cc1)(c1ccc2c(c1)c(-c1c(C)cccc1C)cc(=O)n2C)c1cncn1C (centres undefined) | 1.8 |  |  | > 10000 |  |
| COC(c1ccc(Cl)cc1)(c1ccc2c(c1)c(-c1cccc(-c3ccccc3)c1)cc(=O)n2C)c1cncn1C (centres undefined) | 320 |  |  |  |  |
| Cn1cncc1C(O)(c1ccc(Cl)cc1)c1ccc2c(c1)c(-c1cccc(Cl)c1)cc(=O)n2C (centres undefined) | 17 |  |  | 8 |  |
| COC(c1ccc(Cl)cc1)(c1ccc2c(c1)c(-c1cccc(C(F)(F)F)c1)cc(=O)n2C)c1cncn1C (centres undefined) | 12 |  |  | 1320 |  |
| CCOC(c1ccc(Cl)cc1)(c1ccc2c(c1)c(-c1cccc(Cl)c1C)cc(=O)n2C)c1cncn1C (centres undefined) | 27 |  |  | > 10000 |  |
| COC(c1ccc(C(F)(F)F)cc1)(c1ccc2c(c1)c(-c1cccc(Cl)c1)cc(=O)n2C)c1cncn1C (centres undefined) | 5 |  |  |  |  |
| COC(c1ccc(Cl)cc1)(c1ccc2c(c1)c(-c1cc(C)cc(C)c1)cc(=O)n2C)c1cncn1C (centres undefined) | 1.4 |  |  | 470 |  |
| CCCOC(c1ccc(Cl)cc1)(c1ccc2c(c1)c(-c1cccc(Cl)c1C)cc(=O)n2C)c1cncn1C (centres undefined) | 69 |  |  | > 5000 |  |
| COC(c1ccc(Cl)cc1)(c1ccc2c(c1)c(-c1c(Cl)cccc1Cl)cc(=O)n2C)c1cncn1C (centres undefined) | 3.21 |  |  | > 10000 |  |
| COC(c1ccc(C(C)C)cc1)(c1ccc2c(c1)c(-c1cccc(Cl)c1)cc(=O)n2C)c1cncn1C (centres undefined) | 33 |  |  |  |  |
| COC(c1ccc(Cl)cc1)(c1ccc2c(c1)c(-c1ccccc1F)cc(=O)n2C)c1cncn1C (centres undefined) | 0.8 |  |  | 1870 |  |
| Cc1c(Cl)cccc1-c1cc(=O)n(C)c2ccc(C(O)(c3ccc(Cl)cc3)c3cncn3C)cc12 (centres undefined) | 112 |  |  | 796 |  |

Second part, led by results:

| EC50 (Trypanosoma cruzi [1]) [nM] | IC50 (Cytochrome P450 3A4) [nM] | Activity [3] | Structure (SMILES) | IC50 [2] [nM] | Ratio EC50 (Trypanosoma cruzi [4]) |
| --- | --- | --- | --- | --- | --- |
| 1.2 |  |  | COC(c1ccc(Cl)cc1)(c1ccc2c(c1)c(-c1cccc(C)c1)cc(=O)n2C)c1cncn1C (centres undefined) | 85 |  |
| 10 |  |  | CCc1ccc(C(OC)(c2ccc3c(c2)c(-c2cccc(Cl)c2)cc(=O)n3C)c2cncn2C)cc1 (centres undefined) |  |  |
| 0.31 | 275 | Active | COC(c1ccc(Cl)cc1)(c1ccc2c(c1)c(-c1c(F)cccc1F)cc(=O)n2C)c1cncn1C (centres undefined) | > 10000 |  |
| 0.6 |  |  | COC(c1ccc(Cl)cc1)(c1ccc2c(c1)c(-c1cccc(Cl)c1C)cc(=O)n2C)c1cncn1C (centres undefined) | > 5000 | 10 |
| 0.5 |  |  | COC(c1ccc(Cl)cc1)(c1ccc2c(c1)c(-c1ccc(F)cc1)cc(=O)n2C)c1cncn1C (centres undefined) | 991 |  |
| 100 |  |  | CCn1cncc1C(NC)(c1ccc(Cl)cc1)c1ccc2c(c1)c(-c1cccc(Cl)c1)cc(=O)n2C (centres undefined) | 66 |  |
| 0.7 |  |  | COC(c1ccc(Cl)cc1)(c1ccc2c(c1)c(-c1ccccc1C)cc(=O)n2C)c1cncn1C (centres undefined) | 3260 |  |
| 83 |  |  | COC(c1ccc(Cl)cc1)(c1ccc2c(c1)c(-c1cccc(Cc3ccccc3)c1)cc(=O)n2C)c1cncn1C (centres undefined) |  |  |
| 118 |  |  | CCn1cncc1C(N)(c1ccc(Cl)cc1)c1ccc2c(c1)c(-c1cccc(Cl)c1)cc(=O)n2C (centres undefined) | 28 |  |
| 3 |  |  | CCn1cncc1C(OC)(c1ccc(Cl)cc1)c1ccc2c(c1)c(-c1cccc(Cl)c1)cc(=O)n2C (centres undefined) | 970 |  |
| 3 |  |  | COC(c1ccc(C)cc1)(c1ccc2c(c1)c(-c1cccc(Cl)c1)cc(=O)n2C)c1cncn1C (centres undefined) |  |  |
| 0.82 | 923 |  | COC(c1ccc(Cl)cc1)(c1ccc2c(c1)c(-c1ccc(Cl)cc1)cc(=O)n2C)c1cncn1C (centres undefined) | 6040 |  |
| 228 |  |  | CCn1cncc1C(O)(c1ccc(Cl)cc1)c1ccc2c(c1)c(-c1cccc(Cl)c1)cc(=O)n2C (centres undefined) | 30 |  |

— ChEMBL document CHEMBL1157803 (J Med Chem, 2010)
